Laboratory results: ChEMBL document CHEMBL3108672, “Structure-activity relationship of adenosine 5'-diphosphoribose at the transient receptor potential melastatin 2 (TRPM2) channel: rational design of antagonists” (J Med Chem, 2013)
The source made the active and inactive calls. The rule behind the calls is not given here.

Columns and labels:
[1] = biological target: T1, Transient receptor potential cation channel subfamily M member 2 (Homo sapiens, UniProt O94759); assay: Inhibition of TRPM2 (unknown origin)
[2] = biological target: T1, Transient receptor potential cation channel subfamily M member 2; assay: Antagonist activity at human TRPM2 expressed in HEK293 cells assessed as inhibition of ADPR-induced maximum outward potassium current at 100 uM at +15 mV by whole-cell patch-clamp electrophysiology; format: cell-based
Summary of the method: (§1)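 Stable clonal HEK293 line expressing human TRPM2 (with EGFP, G418-selected). Whole-cell patch clamp at room temperature; bath had 140 mM NMDG, 1 mM Ca2+, pH 7.4; KCl/EGTA pipet solution held 200 nM free Ca2+. Channel was activated by 100 μM ADPR in the pipet, and analogue was added to the same pipet solution. Read-out: maximum outward current at +15 mV from repeated ramps every 5 s over 450 s.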

[3] = biological target: T1, Transient receptor potential cation channel subfamily M member 2; assay: Inhibition of human TRPM2 expressed in HEK293 cells assessed as inhibition of ADP-ribose-induced current by patch clamp electrophysiology; format: cell-based
Summary of the method: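 Whole-cell patch clamp of a stable HEK293 clone co-expressing human TRPM2 and EGFP (G418-selected), at room temperature. Bath: 140 mM NMDG, 1 mM Ca²⁺, pH 7.4. Pipette: KCl-based with 200 nM free Ca²⁺ and 100 μM ADPR, with analogue added to it (0.1% DMSO for lipophilic ones). Voltage ramps from −85 mV every 5 s for 450 s. Maximum outward current at +15 mV is normalised to the ADPR control and fitted to a logistic curve for IC50.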

[4] = biological target: T1, Transient receptor potential cation channel subfamily M member 2; assay: Antagonist activity at human TRPM2 expressed in HEK293 cells assessed as partial inhibition of ADPR-induced maximum outward potassium current at +15 mV by whole-cell patch-clamp electrophysiology; format: cell-based; summary of the method: as §1
[5] = biological target: T1, Transient receptor potential cation channel subfamily M member 2; assay: Partial antagonist activity at TRPM2 in human polymorphonuclear neutrophils assessed as reduction in A5 peptide-induced intracellular calcium accumulation at 100 uM preincubated for 15 mins followed by A5 peptide-challenge by fluorescence microscopic analysis relative to control; format: cell-based; set-up: scale not given: the % may be the effect or the level left
Summary of the method: (§2)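 Primary human PMN were used within 6 h of blood donation, loaded with 4 μM Fura-2/AM for 30 min at 37 °C, and plated on fibronectin/BSA-coated coverslips. Cells were preincubated 15 min at ambient temperature with 10 mM ascorbate plus 100 μM analogue. About 70 s into recording they were stimulated with 1 μM fMLP or 10 μM A5 peptide. Read-out: ratiometric Ca2+ imaging, single-cell traces synchronized to the first peak.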

[6] = biological target: T1, Transient receptor potential cation channel subfamily M member 2; assay: Antagonist activity at human TRPM2 expressed in HEK293 cells assessed as inhibition of ADPR-induced maximum outward potassium current at +15 mV by whole-cell patch-clamp electrophysiology; format: cell-based; summary of the method: as §1
[7] = biological target: T1, Transient receptor potential cation channel subfamily M member 2; assay: Partial antagonist activity at TRPM2 in human polymorphonuclear neutrophils assessed as reduction in fMLP-induced intracellular calcium accumulation at 100 uM preincubated for 15 mins followed by fMLP-challenge by fluorescence microscopic analysis relative to control; format: cell-based; set-up: scale not given: the % may be the effect or the level left; summary of the method: as §2
[8] = biological target: T1, Transient receptor potential cation channel subfamily M member 2; assay: Partial antagonist activity at TRPM2 in human polymorphonuclear neutrophils assessed as reduction in fMLP-induced chemotaxis at 100 uM preincubated for 15 mins followed by fMLP-challenge by microscopic analysis
Summary of the method: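 Primary human PMN at 3 × 10^6/mL, in Ca2+ buffer with 10% autologous plasma, were held 15 min at room temperature with 100 μM analogue in fibronectin-coated microfluidic chemotaxis slides. A 0→50 nM fMLP gradient was applied, and bright-field images were taken every 30 s for 1 h. Cells were tracked manually; read-out was displacement along the gradient.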

[9] = biological target: T1, Transient receptor potential cation channel subfamily M member 2; assay: Antagonist activity at human TRPM2 expressed in HEK293 cells assessed as inhibition of ADPR-induced maximum outward potassium current at 900 uM at +15 mV by whole-cell patch-clamp electrophysiology; format: cell-based; summary of the method: as §1
[10] = biological target: T1, Transient receptor potential cation channel subfamily M member 2; assay: Activation of TRPM2 (unknown origin)
Summary of the method: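 Whole-cell patch clamp at room temperature on a HEK293 clone stably expressing human TRPM2 with EGFP (G418-selected). Bath solution: 140 mM NMDG, 5 mM KCl, 3.3 mM MgCl₂, 1 mM CaCl₂, HEPES pH 7.4. KCl pipet solution with free Ca²⁺ buffered to 200 nM by EGTA, plus 100 μM ADPR. Cells held at −50 mV with 140 ms ramps from −85 mV every 5 s for 450 s. Read-out was the maximum outward current at +15 mV.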

[11] = biological target: T1, Transient receptor potential cation channel subfamily M member 2; assay: Inhibition of human recombinant TRPM2
[12] = biological target: T1, Transient receptor potential cation channel subfamily M member 2; assay: Inhibition of TRPM2 (unknown origin) expressed in HEK293 cells assessed as inhibition of ADP-ribose-induced current by patch clamp technique; format: cell-based
[13] = biological target: T1, Transient receptor potential cation channel subfamily M member 2; assay: Inhibition of human TRPM2 expressed in HEK293 cells assessed as inhibition of H2O2-induced intracellular calcium level by patch clamp technique; format: cell-based

T1 sequence (O94759 whole entry): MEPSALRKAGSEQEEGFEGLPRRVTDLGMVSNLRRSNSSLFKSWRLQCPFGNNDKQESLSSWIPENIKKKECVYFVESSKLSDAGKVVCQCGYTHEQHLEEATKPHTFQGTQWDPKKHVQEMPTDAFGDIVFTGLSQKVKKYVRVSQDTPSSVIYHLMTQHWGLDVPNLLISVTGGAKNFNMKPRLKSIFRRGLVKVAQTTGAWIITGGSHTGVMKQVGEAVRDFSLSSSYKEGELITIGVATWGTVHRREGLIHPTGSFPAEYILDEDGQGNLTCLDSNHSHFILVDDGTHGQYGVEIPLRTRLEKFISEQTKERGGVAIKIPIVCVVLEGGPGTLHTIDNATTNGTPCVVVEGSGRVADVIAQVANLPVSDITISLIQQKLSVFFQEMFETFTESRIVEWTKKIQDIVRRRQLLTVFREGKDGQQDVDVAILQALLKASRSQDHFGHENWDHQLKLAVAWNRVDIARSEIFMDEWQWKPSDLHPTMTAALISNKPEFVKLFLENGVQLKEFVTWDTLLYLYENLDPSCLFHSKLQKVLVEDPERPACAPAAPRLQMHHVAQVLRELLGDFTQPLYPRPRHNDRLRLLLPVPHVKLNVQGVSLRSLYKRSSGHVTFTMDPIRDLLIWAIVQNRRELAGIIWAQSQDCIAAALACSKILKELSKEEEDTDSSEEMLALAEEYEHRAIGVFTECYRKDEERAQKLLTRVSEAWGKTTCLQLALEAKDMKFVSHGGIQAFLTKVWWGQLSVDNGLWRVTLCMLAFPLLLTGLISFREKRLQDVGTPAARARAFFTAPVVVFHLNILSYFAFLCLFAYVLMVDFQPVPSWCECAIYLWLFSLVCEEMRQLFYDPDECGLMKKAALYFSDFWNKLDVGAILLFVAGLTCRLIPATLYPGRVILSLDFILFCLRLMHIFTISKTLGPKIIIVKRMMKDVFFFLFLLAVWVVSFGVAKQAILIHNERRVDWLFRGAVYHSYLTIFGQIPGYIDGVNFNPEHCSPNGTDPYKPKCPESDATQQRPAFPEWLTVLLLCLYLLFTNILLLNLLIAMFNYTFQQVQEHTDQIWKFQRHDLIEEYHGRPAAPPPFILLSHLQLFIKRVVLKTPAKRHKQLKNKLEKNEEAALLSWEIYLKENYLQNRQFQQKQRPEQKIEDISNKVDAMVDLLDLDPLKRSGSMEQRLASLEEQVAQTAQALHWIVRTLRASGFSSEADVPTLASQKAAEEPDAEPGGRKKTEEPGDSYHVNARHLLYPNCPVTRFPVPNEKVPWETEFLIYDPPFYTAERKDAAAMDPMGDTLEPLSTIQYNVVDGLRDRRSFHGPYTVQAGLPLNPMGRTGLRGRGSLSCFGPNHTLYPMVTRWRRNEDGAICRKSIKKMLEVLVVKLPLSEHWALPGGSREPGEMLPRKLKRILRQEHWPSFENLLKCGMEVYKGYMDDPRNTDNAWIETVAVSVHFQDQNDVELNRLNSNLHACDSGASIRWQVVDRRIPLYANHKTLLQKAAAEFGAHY

`Clc1ccc(COC(Cn2ccnc2)c2ccc(Cl)cc2Cl)cc1` (stereo not given) [ECONAZOLE] was tested, and the IC50 [1] was under 3 µM.

`Nc1ncnc2c1ncn2[C@@H]1O[C@H](CNc2c(NC3CCCC3)c(=O)c2=O)[C@@H](O)[C@H]1O` was tested, and the inhibition [2] was “inactive”.

`Cc1cccc(Nc2ccccc2C(=O)O)c1` was tested, and the IC50 [3] was 76 µM.

In the case of `Nc1ncnc2c1ncn2[C@@H]1O[C@H](COP(=O)(O)OP(=O)(O)OC2CCCC2)[C@@H](O)[C@H]1O`, the IC50 [4] is reported as under 900 µM.

`Nc1ncnc2c1nc(-c1ccc(CC(N)C(=O)O)cc1)n2[C@@H]1O[C@H](COP(=O)(O)O)[C@@H](O)[C@H]1O` (stereo not given in full) was tested, and the inhibition [2] was “inactive”.

For `Nc1ncnc2c1nc(-c1ccccc1)n2[C@@H]1O[C@H](COP(=O)(O)OP(=O)(O)OC[C@H]2OC(O)[C@H](O)[C@@H]2O)[C@@H](O)[C@H]1O` (stereo not given in full), the Activity [5] was 31.4%, the IC50 ([6]; read-out: IC50) was 11 µM and the Activity [7] was 31.8%. For the same molecule, the Activity [8] was “Active”.

In the case of `Nc1ncnc2c1ncn2[C@@H]1O[C@H](COP(=O)(O)OP(=O)(O)OP(=O)(O)OC[C@H]2OC(O)[C@H](O)[C@@H]2O)[C@@H](O)[C@H]1O` (stereo not given in full), the inhibition [9] is reported as “inactive”.

Molecule `Nc1ncnc2c1ncn2[C@@H]1O[C@H](COP(=O)(O)OP(=O)(O)OC[C@H]2OC(O)[C@H](O)[C@@H]2O)[C@@H](O)[C@H]1O` (stereo not given in full) has an EC50 [10] of 100 µM.

`O=c1[nH]cnc2c1ncn2[C@@H]1O[C@H](COP(=O)(O)OP(=O)(O)OC[C@H]2OC(O)[C@H](O)[C@@H]2O)[C@@H](O)[C@H]1O` (stereo not given in full) was tested, and the IC50 ([6]; hek293) was “Not Active”.

`Nc1nc(F)nc2c1ncn2[C@@H]1O[C@H](COP(=O)(O)OP(=O)(O)OC[C@H]2OC(O)[C@H](O)[C@@H]2O)[C@@H](O)[C@H]1O` (stereo not given in full) was tested, and the IC50 ([6]; hek293) was “Not Active”.

For `Nc1ncnc2c1ncn2[C@@H]1O[C@H](COP(=O)(O)OP(=O)(O)O)[C@@H](O)[C@H]1O`, the inhibition [9] was “inactive”.

With `Nc1ncnc2c1nc(Cl)n2[C@@H]1O[C@H](COP(=O)(O)O)[C@@H](O)[C@H]1O` the inhibition [9] was “inactive” and the IC50 ([6]; hek293) was “Not Active”.

For `COc1ncnc2c1ncn2[C@@H]1O[C@H](COP(=O)(O)OP(=O)(O)OC[C@H]2OC(O)[C@H](O)[C@@H]2O)[C@@H](O)[C@H]1O` (stereo not given in full), the IC50 ([6]; hek293) was “Not Active”.

For `Cc1cccc(Nc2ccccc2C(=O)O)c1C` [MEFENAMIC ACID], the IC50 [11] was 124 µM.

In the case of `Nc1ncnc2c1cc(Br)n2[C@@H]1O[C@H](COP(=O)(O)OP(=O)(O)OC[C@H]2OC(O)[C@H](O)[C@@H]2O)[C@@H](O)[C@H]1O` (stereo not given in full), the IC50 ([6]; hek293) is reported as “Not Active”.

In the case of `O=c1[nH]cnc2c1ccn2[C@@H]1O[C@H](COP(=O)(O)OP(=O)(O)OC[C@H]2OC(O)[C@H](O)[C@@H]2O)[C@@H](O)[C@H]1O` (stereo not given in full), the IC50 ([6]; hek293) is reported as “Not Active”.

With `Nc1ncnc2c1ncn2CCCCOP(=O)(O)OP(=O)(O)OC[C@H]1OC(O)[C@H](O)[C@@H]1O` (stereo not given in full) the inhibition [2] was “inactive”.

With `Nc1ncnc2c1nc(-c1ccccc1)n2[C@@H]1O[C@H](COP(=O)(O)OP(=O)(O)OC2CCCC2)[C@@H](O)[C@H]1O` the IC50 ([6]; read-out: IC50) was 15 µM and the inhibition [2] was “Active”.

`O=C(O)c1ccccc1Nc1cccc(C(F)(F)F)c1` [FLUFENAMIC ACID] showed an IC50 [11] of 70 µM.

`Nc1ncnc2c1ncn2[C@@H]1O[C@H](COP(=O)(O)O)[C@@H](O)[C@H]1O` [ADENOSINE PHOSPHATE] was tested, and the inhibition [9] was “inactive” and the IC50 [1] was 70 µM.

For `Clc1ccccc1C(c1ccccc1)(c1ccccc1)n1ccnc1` [CLOTRIMAZOLE], the IC50 [1] was under 3 µM.

Molecule COPPER has an IC50 [12] of 2.6 µM.

With `Nc1ncnc2c1nc(-c1ccccc1)n2[C@@H]1O[C@H](Cn2cc(COC[C@H]3OC(O)[C@H](O)[C@@H]3O)nn2)[C@@H](O)[C@H]1O` (stereo not given in full) the inhibition [2] was “inactive”.

With `CCCCCCNc1c(NC[C@H]2O[C@@H](n3cnc4c(N)ncnc43)[C@H](O)[C@@H]2O)c(=O)c1=O` the inhibition [2] was “inactive”.

With `O=C(O)c1cccnc1Nc1cccc(C(F)(F)F)c1` [NIFLUMIC ACID] the IC50 [11] was 149 µM.

In the case of `CCCCNc1c(NC[C@H]2O[C@@H](n3cnc4c(N)ncnc43)[C@H](O)[C@@H]2O)c(=O)c1=O`, the inhibition [2] is reported as “inactive”.

`Nc1ncnc2c1ncn2[C@@H]1O[C@H](CNc2c(NC[C@H]3O[C@@H](O)[C@H](O)[C@@H]3O)c(=O)c2=O)[C@@H](O)[C@H]1O` was tested, and the inhibition [2] was “inactive”.

`Nc1ncnc2c1nc(-c1ccsc1)n2[C@@H]1O[C@H](COP(=O)(O)OP(=O)(O)OC[C@H]2OC(O)[C@H](O)[C@@H]2O)[C@@H](O)[C@H]1O` (stereo not given in full) was tested, and the IC50 ([6]; read-out: IC50) was 51 µM.

In the case of `CC(=O)c1cccc(-c2nc3c(N)ncnc3n2[C@@H]2O[C@H](COP(=O)(O)OP(=O)(O)OC[C@H]3OC(O)[C@H](O)[C@@H]3O)[C@@H](O)[C@H]2O)c1` (stereo not given in full), the IC50 ([6]; read-out: IC50) is reported as 49 µM.

With `Nc1ncnc2c1nc(N)n2[C@@H]1O[C@H](COP(=O)(O)OP(=O)(O)OC[C@H]2OC(O)[C@H](O)[C@@H]2O)[C@@H](O)[C@H]1O` (stereo not given in full) the IC50 ([6]; hek293) was “Not Active”.

Work on `CCCCCc1ccc(/C=C/C(=O)Nc2ccccc2C(=O)O)cc1` yielded an IC50 [13] of 1.7 µM.

`Nc1ncnc2c1nc(-c1ccccc1)n2[C@H]1C[C@H](O)[C@@H](COP(=O)(O)OP(=O)(O)OC[C@H]2OC(O)[C@H](O)[C@@H]2O)O1` (stereo not given in full) was tested, and the inhibition [9] was “Active” and the IC50 ([6]; read-out: IC50) was 3 µM.

`Nc1ncnc2c1nc(Br)n2[C@@H]1O[C@H](COP(=O)(O)OP(=O)(O)OC[C@H]2OC(O)[C@H](O)[C@@H]2O)[C@@H](O)[C@H]1O` (stereo not given in full) gave an IC50 ([6]; read-out: IC50) of 300 µM.
